Source: ChEMBL document CHEMBL1121610, “Plant antitumor agents. 18. Synthesis and biological activity of camptothecin analogues” (J Med Chem, 1980)
≈ marks a conversion by molar mass, not a printed value. Calls of active or inactive are those of the source. No cut-off for these calls is given here.

Assays:
[1] = In vitro cytotoxicity of compound was tested against 9KB cells.; assay type: functional; settings: Homo sapiens, read-out: ED50 (the source's name)
Summary of the method: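 Cytotoxicity against KB (9KB) cells was run in vitro at Research Triangle Institute under standard protocols. Potency is expressed as ED50 in μg/mL.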

P388 [2] = assay: This is the dose at which optimal activity was observed against P-388 leukemia cells; assay type: functional, Mus musculus
Summary of the method: (§1)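 In vivo P-388 lymphocytic leukemia (PS) assay run by National Cancer Institute contractors under standard protocols. Compounds were dosed over a range in mg/kg, and activity is reported as % T/C (treated vs control). The optimal dose and the lowest toxic dose were taken from the dose series, and a therapeutic index was tabulated from them.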

P388 [3] = assay: Antileukemic activity against P-388 leukemia cells was measured at given dose range; assay type: functional, Mus musculus; summary of the method: as §1
[4] = Therapeutic index was measured on P-388 leukemia cells against P-388 leukemia cells; assay type: organism-based; settings: mouse, read-out: Therapeutic index; summary of the method: as §1
Mus musculus [5] = assay: Optimal activity expressed as percentage treated to that of control was measured in vivo against P-388 leukemia cells; assay type: functional; summary of the method: as §1
P388 [6] = assay: Lowest toxicity was observed at this dose against P-388 leukemia cells; assay type: functional, Mus musculus; summary of the method: as §1
[7] = Therapeutic index was measured on P-388 leukemia cells.; settings: mouse, read-out: Therapeutic index; summary of the method: as §1
Mus musculus [8] = assay: Optimal activity expressed as percentage treated to that of control was measured in vivo against P-388 leukemia cells; NA means inactive; assay type: functional, organism-based; summary of the method: as §1
[9] = Therapeutic index was measured on P-388 leukemia cells; settings: mouse, read-out: Therapeutic index; summary of the method: as §1

Row | Structure (SMILES) | EC50 [1] [µg/mL] | Dose (P388 [2]) [mg/kg] | Dose range (P388 [3]) [mg/kg] | selectivity ratio [4] | T/C (Mus musculus [5]) [%] | Dose (P388 [6]) [mg/kg] | selectivity ratio [7] | T/C (Mus musculus [8]) | selectivity ratio [9]
1 | CCC1(O)C(=O)OCc2c1cc1n(c2=O)Cc2cc3cc4ccccc4cc3nc2-1 (stereo unspecified) | 0.2 (≈ 0.502 µM) | 16 | 32 | 4 | 198 | – | – | – | –
2 | CC[C@@]1(O)C(=O)OCc2c1cc1n(c2=O)Cc2cc3cc(O)ccc3nc2-1 [HYDROXYCAMPTOTHECIN] | 0.02 (≈ 0.0549 µM) | 4 | 8 | – | 314 | 8 | 8 | – | –
3 | CC[C@@](O)(C(=O)[O-])c1cc2n(c(=O)c1CO)Cc1cc3ccccc3nc1-2.[Na+] | – | 40 | 8 | – | 212 | 80 | 4 | – | –
4 | CC[C@@]1(O)C(=O)OCc2c1cc1n(c2=O)Cc2cc3cc(OC)ccc3nc2-1 | 0.02 (≈ 0.0529 µM) | 0.5 | 4 | – | 145 | 1 | 1 | – | –
5 | CCCC1(O)C(=O)OCc2c1cc1n(c2=O)Cc2cc3cccnc3nc2-1 (stereo unspecified) | – | 32 | 32 | 2 | 175 | – | – | – | –
6 | CC[C@@]1(O)C(=O)OCc2c1cc1n(c2=O)Cc2cc3cc(OCC(=O)[O-])ccc3nc2-1.[Na+] | > 1 | – | 32 | – | – | – | – | inactive | –
7 | CC[C@@]1(O)C(=O)OCc2c1cc1n(c2=O)Cc2cc3ccccc3nc2-1 [CAMPTOTHECIN] | – | 4 | 8 | – | 197 | 8 | – | – | 8
8 | CCC1(O)C(=O)OCc2c1cc1n(c2=O)Cc2cc3ccccc3nc2-1 (stereo unspecified) | 0.1 (≈ 0.287 µM) | 8 | 16 | – | 222 | 16 | 8 | – | –
9 | COCCC1(O)C(=O)OCc2c1cc1n(c2=O)Cc2cc3ccccc3nc2-1 (stereo unspecified) | 0.2 (≈ 0.529 µM) | 4 | 8 | – | 160 | 8 | 2 | – | –
10 | CCN(CC)CCOc1ccc2nc3c(cc2c1)Cn1c-3cc2c(c1=O)COC(=O)[C@]2(O)CC.Cl | > 1 | 32 | 32 | 16 | 234 | – | – | – | –
